Assay results published in ChEMBL document CHEMBL3091418, “Discovery of a novel activator of 5-lipoxygenase from an anacardic acid derived compound collection” (Bioorg Med Chem, 2013).
Active and inactive are the calls of the source. The rule behind the calls is not given here.

How the values were obtained:
[1] = target: T1, Prostaglandin G/H synthase 2 (Homo sapiens) (UniProt P35354); assay: Inhibition of human COX2 using arachidonic acid as substrate assessed as formation of TMPD at 50 uM incubated for 5 mins prior to substrate addition measured after 5 mins by spectrophotometry
T1 sequence (whole entry): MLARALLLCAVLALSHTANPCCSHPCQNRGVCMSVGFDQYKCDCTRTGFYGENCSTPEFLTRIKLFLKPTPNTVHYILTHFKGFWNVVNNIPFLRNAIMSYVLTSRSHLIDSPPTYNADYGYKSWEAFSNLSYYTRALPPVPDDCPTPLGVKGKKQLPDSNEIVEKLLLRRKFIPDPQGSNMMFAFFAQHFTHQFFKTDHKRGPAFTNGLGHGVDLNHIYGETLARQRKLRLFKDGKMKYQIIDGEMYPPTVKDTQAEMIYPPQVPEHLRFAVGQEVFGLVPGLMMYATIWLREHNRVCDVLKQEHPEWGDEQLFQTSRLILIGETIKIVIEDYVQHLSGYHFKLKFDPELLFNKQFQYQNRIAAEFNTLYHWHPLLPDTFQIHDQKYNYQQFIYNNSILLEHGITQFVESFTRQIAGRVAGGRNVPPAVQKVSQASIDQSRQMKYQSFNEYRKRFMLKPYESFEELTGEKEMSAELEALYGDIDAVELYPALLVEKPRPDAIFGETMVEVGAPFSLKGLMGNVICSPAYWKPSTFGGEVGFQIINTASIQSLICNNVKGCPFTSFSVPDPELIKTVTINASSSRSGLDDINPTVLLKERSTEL
Outline: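 Human recombinant COX-2 (1:1000) in 0.1 M Tris pH 8.0 with hematin, pre-incubated 5 min at room temperature with 50 μM compound. TMPD and arachidonic acid then added and incubated 5 min at room temperature. Oxidized TMPD read at 550 nm. Controls: DMSO (100%) and no arachidonic acid. Triplicate, mean ± SD.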

[2] = target: T2, Polyunsaturated fatty acid 5-lipoxygenase (Homo sapiens) (UniProt P09917); assay: Inhibition of human 5-LOX using lionleic acid as substrate assessed as formation of 13-HPOD at 50 uM incubated for 10 mins prior to substrate addition measured after 10 secs by UV absorbance assay
T2 sequence (whole entry): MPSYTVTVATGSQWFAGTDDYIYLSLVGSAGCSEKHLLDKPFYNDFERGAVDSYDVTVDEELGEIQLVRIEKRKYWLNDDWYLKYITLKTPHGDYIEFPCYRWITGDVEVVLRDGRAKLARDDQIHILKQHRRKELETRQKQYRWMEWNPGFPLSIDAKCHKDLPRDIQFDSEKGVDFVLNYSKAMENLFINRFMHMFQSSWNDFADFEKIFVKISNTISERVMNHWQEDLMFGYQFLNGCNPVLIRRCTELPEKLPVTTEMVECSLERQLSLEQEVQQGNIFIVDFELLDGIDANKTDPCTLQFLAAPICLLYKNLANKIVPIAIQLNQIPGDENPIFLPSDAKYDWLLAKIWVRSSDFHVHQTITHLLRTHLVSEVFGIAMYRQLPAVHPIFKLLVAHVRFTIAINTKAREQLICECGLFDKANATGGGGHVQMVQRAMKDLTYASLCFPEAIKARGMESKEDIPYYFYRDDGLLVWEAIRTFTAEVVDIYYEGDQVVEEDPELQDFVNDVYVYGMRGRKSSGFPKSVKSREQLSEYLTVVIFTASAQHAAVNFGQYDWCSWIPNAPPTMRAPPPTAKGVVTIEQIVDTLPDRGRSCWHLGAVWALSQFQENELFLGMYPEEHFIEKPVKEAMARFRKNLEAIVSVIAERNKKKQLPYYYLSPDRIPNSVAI
Outline: (§1)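 Recombinant human 5-LOX (1:4000 dilution) in 50 mM Tris pH 7.5 with 2 mM EDTA, 2 mM CaCl2 and ATP, pre-incubated 10 min at room temperature with 50 μM compound (DMSO stock diluted in buffer). Linoleic acid (100 μM final) then added. Conjugated-diene HPOD formation read at 234 nm over 20 min, starting after 10 s mixing. Activity given relative to DMSO control (100%) and no-enzyme blank (0%). Triplicate.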

[3] = target: T2, Polyunsaturated fatty acid 5-lipoxygenase (Homo sapiens); assay: Binding affinity to human 5-LOX-linoleic acid complex at <10 uM by Lineweaver-Burk plot analysis relative to human 5-LOX
[4] = target: T2, Polyunsaturated fatty acid 5-lipoxygenase (Homo sapiens); assay: Non-essential mixed type activation of human 5-LOX assessed as increase in Vmax (app) at 12.5 to 25 uM by Michaelis-Menten/ Lineweaver-Burk plot analysis in presence of linoleic acid
Outline: (§2)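 Human 5-LOX, conjugated diene read at 234 nm (ε = 25000 M−1cm−1). ATP fixed at 100 μM, linoleic acid varied over 37.5–300 μM, activator at 0, 12.5 or 25 μM. Km(app) and Vmax(app) taken from Michaelis-Menten and Lineweaver-Burk plots. Triplicate, mean ± SD.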

[5] = target: T2, Polyunsaturated fatty acid 5-lipoxygenase (Homo sapiens); assay: Non-competitive activation of human 5-LOX using linoleic acid as substrate assessed as increase in Vmax (app) at 12.5 to 25 uM by Lineweaver-Burk plot analysis in presence of ATP
Outline: (§3)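 Human 5-LOX, UV assay at 234 nm as in screening. Initial velocities measured with ATP varied over 12.5–200 μM, linoleic acid fixed at 100 μM, and activator at 0, 12.5 or 25 μM. Vmax(app) and Km(app) obtained from Michaelis-Menten and Lineweaver-Burk plots. Triplicate.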

[6] = target: T2, Polyunsaturated fatty acid 5-lipoxygenase (Homo sapiens); assay: Binding affinity to human 5-LOX-linoleic acid complex by Lineweaver-Burk plot analysis
[7] = target: T2, Polyunsaturated fatty acid 5-lipoxygenase (Homo sapiens); assay: Modulation of human 5-LOX using linoleic acid as substrate at 50 uM; outline: as §1
[8] = Critical micelle concentration of the compound in 50 mM Tris buffer containing 2 mM EDTA, 2 mM CaCl2 at pH 7.5 at 19 degC; format: ADME
Outline: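 Surface tension measured across a range of compound concentrations in the 5-LOX assay buffer at room temperature (19 °C) and plotted against log concentration. The CMC was read from this plot.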

[9] = target: T2, Polyunsaturated fatty acid 5-lipoxygenase (Homo sapiens); assay: Modulation of human 5-LOX using arachidonic acid as substrate at 50 uM
Outline: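 Human 5-LOX in Tris pH 7.5 buffer with EDTA and CaCl2, pre-incubated 10 min with 50 μM compound. Substrate was arachidonic acid, 100 μM final. Residual activity measured by UV absorbance of conjugated diene product, relative to an uninhibited control.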

[10] = target: T2, Polyunsaturated fatty acid 5-lipoxygenase (Homo sapiens); assay: Activation of human 5-LOX using lionleic acid as substrate assessed as formation of 13-HPOD at 50 uM incubated for 10 mins prior to substrate addition measured after 10 secs by UV absorbance assay; outline: as §1
[11] = target: T2, Polyunsaturated fatty acid 5-lipoxygenase (Homo sapiens); assay: Non-competitive activation of human 5-LOX using linoleic acid as substrate assessed as increase in Vmax (app) at 12.5 to 25 uM by Michaelis-Menten equation analysis in presence of ATP; outline: as §3
[12] = target: T2, Polyunsaturated fatty acid 5-lipoxygenase (Homo sapiens); assay: Activation of human 5-LOX using lionleic acid as substrate assessed as formation of 13-HPOD incubated for 10 mins prior to substrate addition measured after 10 secs by UV absorbance assay; outline: as §1
[13] = target: T2, Polyunsaturated fatty acid 5-lipoxygenase (Homo sapiens); assay: Binding affinity to human 5-LOX using linoleic acid as substrate by Lineweaver-Burk plot analysis
[14] = target: T2, Polyunsaturated fatty acid 5-lipoxygenase (Homo sapiens); assay: Non-essential mixed type activation of human 5-LOX assessed as decrease in Km (app) at 12.5 to 25 uM by Michaelis-Menten/ Lineweaver-Burk plot analysis in presence of lonoleic acid; outline: as §2
[15] = target: T3, Polyunsaturated fatty acid 5-lipoxygenase (Homo sapiens, UniProt P09917); assay: Binding affinity to human 5-LOX-linoleic acid complex
T3 sequence (P09917 whole entry): T2 sequence (whole entry)
Outline: (§4)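 Human 5-LOX in 50 mM Tris pH 7.5 with 2 mM EDTA and 2 mM CaCl2, pre-incubated 10 min at room temperature with the modulator at fixed 0–50 μM. Linoleic acid was varied 37.5–300 μM with ATP at 100 μM. Initial rates came from the 234 nm diene absorbance, in triplicate. Dissociation constants for free and substrate-bound enzyme were derived by Lineweaver-Burk slope/intercept re-plots.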

[16] = target: T3, Polyunsaturated fatty acid 5-lipoxygenase; assay: Binding affinity to human 5-LOX using linoleic acid as substrate; outline: as §4
[17] = Critical micelle concentration of the compound in 50 mM Tris buffer with 2 mM EDTA and 2 mM CaCl2 at pH 7.5 at 19 degC

CCCCCCCCCOc1cccc(O)c1C(=O)O
inhibition [1]: < 50%

Oc1ccccc1-c1nc2ccccc2o1
inhibition [1]: 50%
inhibition [2]: inactive

CCCCCOc1ccc(COc2cccc(O)c2C(=O)[O-])cc1.[K+]
inhibition [1]: < 50%
fold change (FC) [3]: 50
Activity [4]: Active
Activity [5]: Active
Ka [6]: 380 nM
Activity [7]: Active
CMC [8]: 628 µM
Activity [9]: inactive
Activity [10]: Active
Activity [11]: Active
Activity [12]: Dose-dependent effect
Ka [13]: 8.65 µM
Activity [14]: Active

CCCCCc1cccc(O)c1C(=O)O
inhibition [1]: < 50%
inhibition [2]: Active

CCCCCCCOc1cccc(COc2cccc(O)c2C(=O)O)c1
inhibition [1]: < 50%

CCCCCCCc1ccc(CCc2cc(O)cc(O)c2C(=O)O)cc1
inhibition [1]: < 50%

CCCCCCCCCCCCCCOc1cccc(O)c1C(=O)O
inhibition [1]: < 50%

CCCCCCCCCCCCCCCc1cc(O)cc(O)c1C(=O)O
inhibition [1]: < 50%
inhibition [2]: Active

CC(C)CCCC(C)CCOc1ccc(COc2cccc(O)c2C(=O)[O-])cc1.[K+] (configuration not stated)
Ki [15]: 140 µM
inhibition [1]: < 50%
Ki [16]: 70.3 µM
inhibition [2]: 50%
Activity [7]: Active
CMC [8]: 395 µM
Activity [9]: inactive

CCCCCCCCCCCCCCCc1cccc(O)c1C(=O)O
inhibition [1]: < 50%
inhibition [2]: Active

CCCCCCCCCOc1cccc(COc2cccc(O)c2C(=O)O)c1
inhibition [1]: < 50%

CCCCC/C=C\C/C=C\CCCCCCCC(=O)O [LINOLEIC ACID]
CMC [17]: 185 µM

CCCCCCCCCCc1ccc(CCc2cc(O)cc(O)c2C(=O)O)cc1
inhibition [1]: < 50%

CCCCCCCCCOc1ccc(COc2cccc(O)c2C(=O)O)cc1
inhibition [1]: < 50%
inhibition [2]: inactive

CCCCCCCc1ccc(CCc2cccc(O)c2C(=O)O)cc1
inhibition [1]: < 50%

CCCCCCCOc1ccc(COc2cccc(O)c2C(=O)O)cc1
inhibition [1]: < 50%
inhibition [2]: inactive

CCCCCCCCCCc1cccc(O)c1C(=O)O
inhibition [1]: < 50%
inhibition [2]: Active
